Data from ChEMBL document CHEMBL1772978, “Exploration of the activity of 7-pyrrolidino-8-methoxyisothiazoloquinolones against methicillin-resistant Staphylococcus aureus (MRSA)” (J Med Chem, 2011).
In brackets after ≈: the same amount, converted by molar mass.

Tests used:
[1] = test system: Staphylococcus aureus; test: Antibacterial activity against methicillin-sensitive Staphylococcus aureus ATCC 29213 after 24 hrs by microdilution method; assay type: functional; conditions: ATCC 29213, 24 h
Summary of the method: (§1)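 MIC taken as the lowest concentration with no visible bacterial growth after 18-24 h at 37 °C, given in μg/mL; modal value of multiple experiments.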

[2] = Cytotoxicity against human Hep2 cells after 72 hrs by alamar blue assay; assay type: cell-based; conditions: HEp-2 cells
[3] = test system: Escherichia coli; test: Antibacterial activity against Escherichia coli ATCC25922 after 24 hrs by microdilution method; assay type: functional; conditions: ATCC25922, 24 h; summary of the method: as §1
[4] = test system: Staphylococcus aureus; test: Antibacterial activity against methicillin- and quinolone-resistant Staphylococcus aureus ATCC700699 after 24 hrs by microdilution method; assay type: functional; conditions: ATCC700699, 24 h
Summary of the method: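 Broth microdilution; MIC read as the lowest compound concentration that prevents visible bacterial growth after incubation at 37 °C for 18–24 h, and expressed in μg/mL.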

For `COc1c(N2CC[C@@H](C(C)(C)NCC(C)C)C2)c(F)cc2c(=O)c3c(=O)[nH]sc3n(C3CC3)c12`, the MIC [1] was 0.06 µg/mL (≈ 0.123 µM), the CC50 at 72 h [2] was 88 µM and the MIC [3] was 1 µg/mL (≈ 2.05 µM). It also gave an MIC [4] of 2 µg/mL (≈ 4.09 µM).
With `COc1c(N2CC[C@@H](C(C)(C)N(C)C)C2)c(F)cc2c(=O)c3c(=O)[nH]sc3n(C3CC3)c12` the MIC [1] was 0.06 µg/mL (≈ 0.13 µM), the CC50 at 72 h [2] was 90 µM and the MIC [3] was 0.13 µg/mL (≈ 0.282 µM). It also gave an MIC [4] of 1 µg/mL (≈ 2.17 µM).
`COc1c(N2CC[C@@H](C3(N)CC3)C2)c(F)cc2c(=O)c3c(=O)[nH]sc3n(C3CC3)c12` showed an MIC [1] of 0.001 µg/mL (≈ 0.00232 µM), a CC50 at 72 h [2] of 4 µM and an MIC [3] of 0.008 µg/mL (≈ 0.0186 µM). For the same molecule, the MIC [4] was 0.06 µg/mL (≈ 0.139 µM).
For `CC[C@@H](NC)[C@@H]1CCN(c2c(F)cc3c(=O)c4c(=O)[nH]sc4n(C4CC4)c3c2OC)C1`, the MIC [1] was 0.03 µg/mL (≈ 0.0672 µM), the CC50 at 72 h [2] was 58 µM and the MIC [3] was 0.13 µg/mL (≈ 0.291 µM). The MIC [4] was 2 µg/mL (≈ 4.48 µM).
Molecule `O=c1[nH]sc2c1c(=O)c1cc(F)c(N3CCNCC3)cc1n2C1CC1` has an MIC [1] of 0.06 µg/mL (≈ 0.166 µM), a CC50 at 72 h [2] of 7 µM and an MIC [3] of 0.004 µg/mL (≈ 0.0111 µM). The MIC [4] was 4 µg/mL (≈ 11.1 µM).
`COc1c(N2CC[C@@H](C(C)N)C2)c(F)cc2c(=O)c3c(=O)[nH]sc3n(C3CC3)c12` (mixture of isomers) gave an MIC [1] of 0.004 µg/mL, a CC50 at 72 h [2] of 9 µM and an MIC [3] of 0.02 µg/mL. For the same molecule, the MIC [4] was 0.06 µg/mL.
`COc1c(N2CC[C@H](C(C)N)C2)c(F)cc2c(=O)c3c(=O)[nH]sc3n(C3CC3)c12` (mixture of isomers) showed an MIC [1] of 0.03 µg/mL, an MIC [3] of 0.06 µg/mL and an MIC [4] of 1 µg/mL.
`CNC(C)[C@@H]1CCN(c2c(F)cc3c(=O)c4c(=O)[nH]sc4n(C4CC4)c3c2OC)C1` (mixture of isomers) showed an MIC [1] of 0.008 µg/mL, a CC50 at 72 h [2] of 42 µM and an MIC [3] of 0.03 µg/mL. The MIC [4] was 0.25 µg/mL.
For `CNC(C)[C@H]1CCN(c2c(F)cc3c(=O)c4c(=O)[nH]sc4n(C4CC4)c3c2OC)C1` (mixture of isomers), the MIC [1] was 0.06 µg/mL, the CC50 at 72 h [2] was over 100 µM and the MIC [3] was 0.13 µg/mL. For the same molecule, the MIC [4] was 2 µg/mL.
Molecule `CCNC(C)[C@@H]1CCN(c2c(F)cc3c(=O)c4c(=O)[nH]sc4n(C4CC4)c3c2OC)C1` (mixture of isomers) has an MIC [1] of 0.008 µg/mL, a CC50 at 72 h [2] of 40 µM and an MIC [3] of 0.06 µg/mL. It also gave an MIC [4] of 0.25 µg/mL.
`COc1c(N2CC[C@@H](C(C)NCC(F)(F)F)C2)c(F)cc2c(=O)c3c(=O)[nH]sc3n(C3CC3)c12` (mixture of isomers) gave an MIC [1] of 0.13 µg/mL, a CC50 at 72 h [2] of 41 µM and an MIC [4] of 4 µg/mL.
`COc1c(N2CC[C@@H](C(C)NC(C)C)C2)c(F)cc2c(=O)c3c(=O)[nH]sc3n(C3CC3)c12` (mixture of isomers) showed an MIC [1] of 0.02 µg/mL, a CC50 at 72 h [2] of 51 µM and an MIC [3] of 0.5 µg/mL. It also gave an MIC [4] of 0.5 µg/mL.
`COc1c(N2CC[C@@H](C(C)NC3CC3)C2)c(F)cc2c(=O)c3c(=O)[nH]sc3n(C3CC3)c12` (mixture of isomers) showed an MIC [1] of 0.004 µg/mL, a CC50 at 72 h [2] of 25 µM and an MIC [3] of 0.06 µg/mL. For the same molecule, the MIC [4] was 0.06 µg/mL.
With `COc1c(N2CC[C@H](C(C)NC3CC3)C2)c(F)cc2c(=O)c3c(=O)[nH]sc3n(C3CC3)c12` (mixture of isomers) the MIC [1] was 0.02 µg/mL, the CC50 at 72 h [2] was 43 µM and the MIC [3] was 0.13 µg/mL. The MIC [4] was 0.13 µg/mL.
Molecule `COc1c(N2CC[C@@H](C(C)NCC3CC3)C2)c(F)cc2c(=O)c3c(=O)[nH]sc3n(C3CC3)c12` (mixture of isomers) has an MIC [1] of 0.03 µg/mL, a CC50 at 72 h [2] of 43 µM and an MIC [3] of 0.25 µg/mL. For the same molecule, the MIC [4] was 0.5 µg/mL.
With `COc1c(N2CC[C@@H](C(C)NC3CCCC3)C2)c(F)cc2c(=O)c3c(=O)[nH]sc3n(C3CC3)c12` (mixture of isomers) the MIC [1] was 0.06 µg/mL, the CC50 at 72 h [2] was 42 µM and the MIC [4] was 4 µg/mL.
`COc1c(N2CC[C@@H](C(C)N(C)C)C2)c(F)cc2c(=O)c3c(=O)[nH]sc3n(C3CC3)c12` (mixture of isomers) gave an MIC [1] of 0.03 µg/mL, a CC50 at 72 h [2] of 40 µM and an MIC [3] of 0.06 µg/mL. The MIC [4] was 1 µg/mL.
`CC[C@H](NC)[C@@H]1CCN(c2c(F)cc3c(=O)c4c(=O)[nH]sc4n(C4CC4)c3c2OC)C1` (mixture of isomers) gave an MIC [1] of 0.008 µg/mL, a CC50 at 72 h [2] of 29 µM and an MIC [3] of 0.06 µg/mL. The MIC [4] was 0.5 µg/mL.
`COc1c(N2CC[C@@H](C(N)c3nccs3)C2)c(F)cc2c(=O)c3c(=O)[nH]sc3n(C3CC3)c12` (mixture of isomers) showed an MIC [1] of 0.004 µg/mL, a CC50 at 72 h [2] of 5 µM and an MIC [3] of 0.13 µg/mL. The MIC [4] was 0.06 µg/mL.
For `COc1c(N2CC[C@@H](C(N)c3ncco3)C2)c(F)cc2c(=O)c3c(=O)[nH]sc3n(C3CC3)c12` (mixture of isomers), the MIC [1] was 0.004 µg/mL, the CC50 at 72 h [2] was 5 µM and the MIC [3] was 0.06 µg/mL. For the same molecule, the MIC [4] was 0.25 µg/mL.
In the case of `COc1c(N2CC[C@@H](C(N)c3ccccn3)C2)c(F)cc2c(=O)c3c(=O)[nH]sc3n(C3CC3)c12` (mixture of isomers), the MIC [1] is reported as 0.008 µg/mL, the CC50 at 72 h [2] is reported as 1 µM and the MIC [3] is reported as 0.06 µg/mL. The MIC [4] was 0.13 µg/mL.
In the case of `COc1c(N2CCC(CNCC(C)C)C2)c(F)cc2c(=O)c3c(=O)[nH]sc3n(C3CC3)c12` (racemic), the MIC [1] is reported as 0.06 µg/mL (≈ 0.13 µM), the CC50 at 72 h [2] is reported as 46 µM and the MIC [3] is reported as 0.13 µg/mL (≈ 0.282 µM). It also gave an MIC [4] of 4 µg/mL (≈ 8.68 µM).
In the case of `COc1c(N2CCC(C(C)(C)NC3CC3)C2)c(F)cc2c(=O)c3c(=O)[nH]sc3n(C3CC3)c12` (racemic), the MIC [1] is reported as 0.02 µg/mL (≈ 0.0423 µM), the CC50 at 72 h [2] is reported as 54 µM and the MIC [3] is reported as 0.25 µg/mL (≈ 0.529 µM). It also gave an MIC [4] of 0.25 µg/mL (≈ 0.529 µM).
